According to the RNAGym collection of RNA variant scans (doi:10.1126/science.aae0568):
This sample holds only a part of the variants without activity.

B1: tRNA (parent)
chain: GUUCCGUUGGCGUAAUGGUAACGCGUCUCCCUCCUAAGGAGAAGACUGCGGGUUCGAGUCCCGUACGGAACG

Variants of: B1
Assay: yeast fitness relative to wild type (ratio to wild type); higher = fitter; tRNA-Arg(CCU), competitive growth, 37 C, YPD
Outline: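 Changes in genotype frequencies gave Darwinian fitness relative to wild type. Frequencies were read by 100-nucleotide paired-end sequencing of gene amplicons before and after pooled Saccharomyces cerevisiae strains, carrying tRNA-Arg(CCU) gene variants at the native locus, were competed in YPD at 37°C for 24 hours in six replicates. A genotype was kept only with ≥ 100 starting reads, and estimates < 0.5 were set to 0.5.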

| Variant | yeast fitness |
| --- | --- |
| GUUCCGUUGGCGUGAUGGUAACGCGUCUCCCUCCUUAGGAGAAGAAUGCGAGUUCGAGUCCCGUACGGAACG | ≤ 0.5 |
| GUUCCGUUGGCGUGAUGGUAAGGCGUCUCCCUCCUAAGGAGAAGACUGCGGGUUCGAGUCCCGUACGGAUCG | 0.774 |
| GUUCCGUUGGCGUGAUGGUAAGGCGCCUCCGUCCUAAGGAGAAGACUGCGGGUUCGAGUCCCGUACGGAACG | 0.615 |
| GUUCCGUUGGCGUGAUGGUAUCGCGUCUCCCUCCUAAGGAGAAGACUGCGGGUUCCAGUCCCGUACGCAACG | 0.637 |
| GUUCCGUUGGCGUGAUGGUACCGCGUCUCGCUCCUAAGGAGAAGACUGCGGGUUCGAGUCCCGUACGGAACG | ≤ 0.5 |
| GUUCCGUUGGCGUGAUGGUAACGCGUCUCCCUCCUGAGGAGAAGACUACGGGUUCGAGUCCCGUACGGAACG | 0.555 |
| GUUCCGUUGGCGUGAUGGUAACGCGUCUCCCUCCUAAGGAGAAGACUGCGGGUUCGGGUCCCGUACGCAACG | 0.616 |
| GUUCCGUUGGCGUGAUGGUUACGCGUCUGCCUUCUAAGGAGAAGACUGCGGGUUCGAGUCCCGUACGGAACG | 0.543 |
| GUUCCGUUGGCGUGAUGGUCACGCGUCUCCCUCCUAAGGAGAAGACUGCGGGUUCGAGUUCCGUACGGAACG | ≤ 0.5 |
| GUUCCGUUGGCGUGAUGGUAACGCGUCUCCCUCCUAAGGAGACGACUGCGGCUUCGAGUCCCGUACGGAACG | ≤ 0.5 |
| GUUCCGUUGGCGUGAUGGUAAGGCGUCACCGUCCUAAGGAGAAGACUGCGGGUUAGAGUCCCGUACGCAACG | ≤ 0.5 |
| GUUCCGUUGGCGUGAUGGUCACGCGUCUCCCUCCUAAGGAGAAGAGUGCGGGUUCGAGUCCCGUACGGAACG | 0.635 |
| GUUCCGUUGGCGUGAUGGUAACGCGUCUCCCUCCUUAGGAGAAGAGUGCGGGUUCGAGUCCAGUACGGCACG | ≤ 0.5 |
| GUUCCGUUGGCGUGAUGGUAACGCGUCUCCCUCCUAAGGGGAAGACCGCGGGUUCGAGUCCCGUACGGAACG | 0.551 |
| GUUCCGUUGGCGUGAUGGUAAAGCGUCUUCCUCCUAAGGAGAAGACUGCGGGUUCCACUCCCGUAUGGAACG | ≤ 0.5 |
| GUUCCGUUGGCGUGUUGGUAACGCCUCUCCCUCCUAAGGAGAAGACUGCGGGUACGAGUCCCGUACGGAACG | ≤ 0.5 |
| GUUCCGUUGGCGUGAUGGUACCGCGUCUCCCUCCUCAGGAGAUGACUGCGGGUUCGAGUCCCGUACUGAACG | ≤ 0.5 |
| GUUCCGUUGGCGUGUUGGUAACGCGUCUCCCUCCUAAGGAGAAGACUGCUGGUUCGAGUCCCGGACGGAACG | 0.542 |
| GUUCCGUUGGCGUGAUGGUAAGGCGUCUCCCUCCUAAGGAGAAGACUGCGGGUUCGAGUCCCGAACGGAACG | ≤ 0.5 |

| Variant | yeast fitness |
| --- | --- |
| GUUCCGUUGGCGUGAUGGUCACGCGUCUCCCUCCUUAGCAGAAGACUGCGGGUUCGAGUCCCGUACGGAACG | ≤ 0.5 |
| GUUCCGUUGGCGUGAUGGUAACGCGUCUCCCUCCUGAGGAGAAGACAGCGGGUUCGAGUCCCGUACGGAACG | ≤ 0.5 |
| GUUCCGUUGGCGUGAUGGUACCGCGUCUCGCUCCUAAGGAGAAGACUGCGGGUUCGGGUCCCGUACGGAACG | ≤ 0.5 |
| GUUCCGUUGGCGUGAUGGUACCGCGUCUCGCUCCUAAGGAGAAGACUGCGGGUUCGUGUCCCGUACGGAACG | ≤ 0.5 |
| GUUCCGUUGGCGUGAUGGUGACGCGUCUCCCUCCUAAGGAGAAGACUGCGGGUUCGAGUCCCGUACGGCACG | 0.528 |
| GUUCCGUUGGCGUGAUGGUAAUGCGUCUCCCUCCUAAGGAGAAGUCUGCGGGUUCGAGUCCCGUACGGAACG | 0.626 |
| GUUCCGUUGGCGUGAUGGUAAGGCGUCUCCCUCCGAAGGCGAAGACUGCGGGUUCGAGUCCCGUACGGAGCG | ≤ 0.5 |
| GUUCCGUUGGCGUGAUGGUAACGCGUCUCCCUCCUACGGAGAAGACUGCGGGUUCGAGUCCCGUACGGAACG | 0.73 |
| GUUCCGUUGGCGUGAUGGUAACGCGUCUCCCUCCUAAGGCGAAGACUGCGGGUUCGAGUCCGGUAUGGAACG | ≤ 0.5 |
| GUUCCGUUGGCGUGAUGGUACCGCGUCUCCCUCCUAAGGAGAAGACUGCGGGUUCGAGUCCCGUCCGGAACG | 0.539 |
| GUUCCGUUGGCGUGAUGGUAAGGCGUCUCCCUCCUAAGGAGAAGACUGCGGGUUCGAGUCCCGUACGGAACG | 0.806 |
| GUUCCGUUGGCGUGAUGGUAACGCGUCUCCCUCCUAAGGAGAAGACUGCGGGUUCGAGUCCCGUGCGGACCG | 0.755 |
| GUUCCGUUGGCGUGAUGGUAACGCGUCUCCCUCCUAAGGAGUAGACUGCGGGUUCGAGUCCCGUACGGAACG | 0.873 |
| GUUCCGUUGGCGUGAUGGUAACGCGUCUCCCUCCUUCGGAGAAGACUGAGGGGUCGAGUCCCGUACGGAACG | ≤ 0.5 |
| GUUCCGUUGGCGUGAUGGUAACGCGUCUCCCUCCUAAGGAGAAGACUGCGGGUUCGUGUCCCGUUCGGAACG | ≤ 0.5 |
| GUUCCGUUGGCGUGAUGGUAAGGCGUCUCGCUCCUAAGGAGAAGACUGCGGGUUCGAGUCCCGUACGAAACG | ≤ 0.5 |
| GUUCCGUUGGCGUGAUGGUAACGCGUCUCCCUCCUACGGAGAAGACUGCGGGUUCGAGUCCCGUGCGGAACG | 0.659 |
| GUUCCGUUGGCGUGAUGGUAACGCGUCUCCCUCCUAAGGGGAAGAUUGCGGGUUCGAGUCCCGUACGGAACG | 0.57 |
